The source of these data is paper PMC5987874 (The Journal of General Physiology, 2018).

What all share (experiment): Whole-cell voltage clamp, Zn^2+ modulation of GAQ gating
Holding throughout (format): cell-based

Assay [1] addresses T1, human Hv1 E119A (E^1.58A) (Homo sapiens, UniProt Q96D96, E119A).
T1 sequence (Q96D96 1-273 E119A): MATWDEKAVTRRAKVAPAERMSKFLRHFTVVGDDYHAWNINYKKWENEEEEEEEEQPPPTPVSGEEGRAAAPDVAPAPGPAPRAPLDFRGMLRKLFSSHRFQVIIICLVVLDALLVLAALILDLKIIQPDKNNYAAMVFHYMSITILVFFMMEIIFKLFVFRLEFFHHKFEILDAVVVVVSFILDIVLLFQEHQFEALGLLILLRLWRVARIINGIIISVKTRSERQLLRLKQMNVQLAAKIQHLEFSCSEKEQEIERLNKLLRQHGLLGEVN
Put shortly:
(§1)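 Whole-cell patch clamp at ~21°C. Pipette and bath (mM): ~80 TMA-MeSO3, 100 Bis-Tris, 8 HCl, pH 6.5, 310–320 mOsm. ZnCl2 was diluted into bath solution and applied by gravity superfusion, at least 2 min per change. Test step voltage was set per construct from its V0.5. G_STEP = end-of-step current/(V−V_REV). Effect = 1 − G_Zn/G_control, fitted to the Hill equation. IC50 and nH are means ± SEM from separate cells. ΔpIC50 was tested by unpaired t test, P<0.05.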

Assay [2] addresses T2, human Hv1 H140A-D185H-H193A (Homo sapiens, UniProt Q96D96, D185H/H140A/H193A).
T2 sequence (Q96D96 1-273 H140A/D185H/H193A): T1 sequence (Q96D96 1-273 E119A) with A119E, H140A, D185H, H193A
Put shortly:
as §1

Assay [3] concerns the target T3, human Hv1 D185H (D^3.61H) (Homo sapiens, UniProt Q96D96, D185H).
T3 sequence (Q96D96 1-273 D185H): T1 sequence (Q96D96 1-273 E119A) with A119E, D185H
Summed up:
as §1

The target in assay [4] is T4, human Hv1 E119H-H140A-H193A (Homo sapiens, UniProt Q96D96, E119H/H140A/H193A).
T4 sequence (Q96D96 1-273 E119H/H140A/H193A): T1 sequence (Q96D96 1-273 E119A) with A119H, H140A, H193A
Put shortly:
as §1

Setting [5] is: VSTEP 120 mV, calculated as log (IC50).

Residue numbers refer to the chain shown, from its start. Where “and” joins values, the source holds several entries; their conditions need not be identical. Equal entries are not always repeated. Where two headings read alike, the source gives them in different places.

As to `[Cl-].[Cl-].[Zn+2]` [Zn^2+, ZnCl2], the “Mean ΔpIC50 = (pIC50_1 - pIC50_2)” value in assay [1] (E119A vs WT) is −0.28; in assay [2] (H140A-D185H-H193A vs H140A-H193A) it was 0.38; in assay [4] (E119H-H140A-H193A vs H140A-H193A, positive = increase in Zn^2+ potency) it was 2.4 and 2.39. Further, the entries for the “nH, fit of the mean data to a Hill function” value in assay [1] (Fig. 3C), in assay [3] (Fig. 4D) and in assay [4] (Fig. 4A) were 0.8, 0.6 and 0.7, respectively. For the same molecule, the Hill value in assay [1] (VSTEP 120 mV) stood at 0.80; in assay [2] (VSTEP 100 mV), 1.05; in assay [3] (VSTEP 120 mV), 0.77; in assay [4] (VSTEP 60 mV), 0.84. For the same molecule, the pIC50 is 5.16 in assay [1] (setting [5]); −3.15 in assay [2] (VSTEP 100 mV, calculated as log (IC50)); 5.38 in assay [3] (setting [5]); 5.15 in assay [4] (VSTEP 60 mV, calculated as log (IC50)). Moreover, the IC50 in assay [1] (read-out: IC50, fit of the mean data to a Hill function, Fig. 3C) was 6.7 µM; in assay [3] (read-out: IC50, fit of the mean data to a Hill function, Fig. 4D), 6.5 µM; in assay [4] (read-out: IC50, fit of the mean data to a Hill function, Fig. 4A), 7.6 µM; in assay [4] (read-out: Mean IC50 @ VSTEP, VSTEP 60 mV, pH 6.5, mean of fits in separate cells) it was 7.3 µM. For the same molecule, in assay [4] (from H140A-H193A to E119H-H140A-H193A), the “change of Zn^2+ IC50” value was found to be 2.4 fold.
